SR-BI DiI-HDL act: enhances SR-BI lipid uptake from DiI-HDL; actives 0.096% (n = 320,000); activation, % at 12.5 µM; CHO ldlA[mSR-BI] cells, DiI-HDL uptake fluorescence, 3 h; 100 = double the neutral-control signal; AID 504775;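 active means mean replicate activation of at least 60% and every replicate at or above 60%; inconclusive means mean or all-replicate condition met, but not both; inactive means mean below 60% and not all replicates reaching 60%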;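 further: 0% = median plate neutral-control signal and 100% = twice that signal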
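system = CHO ldlA[mSR-BI] cells, LDL receptor-null, SR-BI overexpressing | medium = Ham's F12 with 0.5% BSA, HEPES 25 mM, pH 7.4 | probe or stimulus = DiI-HDL 10 µg/mL | compound dosing = single-point compound dose | incubation = compound exposure 3 h, 37 °C | technique = DiI fluorescence, bottom read | read-out = cell-associated DiI fluorescence as measure of HDL uptake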
dFosB act: mouse delta FosB homodimer activation. P13346. purified delta FosB, TAMRA-CDK5 oligo fluorescence polarization; percent of positive-control signal above neutral wells. activation, % at 25 µM. actives 0.99% (n = 340,000). AID 493131;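 active means mean activation above about 17%, with every replicate also reaching it, limit read from the data, passing the limit was not always enough; inconclusive means only one of the two conditions met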
Target sequence (P13346 whole entry, looked up): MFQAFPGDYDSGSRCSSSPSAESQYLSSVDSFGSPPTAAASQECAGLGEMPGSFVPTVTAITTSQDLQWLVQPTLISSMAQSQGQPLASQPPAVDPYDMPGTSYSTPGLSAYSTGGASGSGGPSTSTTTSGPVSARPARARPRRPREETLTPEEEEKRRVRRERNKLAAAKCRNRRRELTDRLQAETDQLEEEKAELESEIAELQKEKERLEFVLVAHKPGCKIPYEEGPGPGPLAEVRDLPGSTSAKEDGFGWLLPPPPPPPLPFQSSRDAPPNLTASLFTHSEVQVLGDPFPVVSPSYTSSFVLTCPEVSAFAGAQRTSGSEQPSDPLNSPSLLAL
SR-BI HDL uptake: blocks mouse SR-BI lipid uptake from DiI-HDL; actives 0.96% (n = 320,000); ldlA[mSR-BI] CHO cells, DiI-HDL uptake fluorescence, 3 h; inhibition, % at 12.5 µM; Q61009;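 active means mean replicate inhibition of at least 70% and a set share of replicates each scoring 70 or more; inconclusive means meets just one of the two criteria; inactive means fails both criteria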;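 further: 0% = median of neutral control wells and 100% = median of positive control wells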
CAL PDZ FP-1: blocks peptide binding to the human CAL PDZ domain; Q9HD26; purified CAL PDZ, TMR-peptide fluorescence polarization, 1 h; inhibition, % at 24.9 µM; actives 0.92% (n = 300,000);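 active means mean inhibition of at least 30% with at least half of replicates also reaching 30%; inconclusive means no clear call, values can overlap the other calls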;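 further: 0% = DMSO neutral control and 100% = excess unlabeled competitor peptide PRC23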
CAL PDZ FP-2: human CAL PDZ-peptide interaction inhibition. Q9HD26. purified CAL PDZ, TMR-peptide fluorescence polarization, 1 h. inhibition, % at 20 µM. actives 0.02% (n = 330,000). AID 504414;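 active means highest replicate inhibition of at least 40%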;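 further: plate controls were DMSO neutral control wells for no effect and unlabeled competitor peptide control wells for full effect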
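Material: tagged CAL PDZ domain; buffer or medium: 25 mM sodium phosphate pH 7.4, 150 mM NaCl, TCEP, IgG, Thesit; compound dosing: single point, 20 µM; schedule: 1 h incubation at room temperature before polarization reading; measured by: FP readout, S and P plane fluorescence; read-out basis: percent inhibition from loss of millipolarization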
Numbers without * were called inactive; i = inactive; ? = inconclusive; / = no result given; + = active, no number. Only some compounds are listed: those with a hit (about 2.8% of all), similar ones and a draw of the others.

SMILES	SR-BI DiI-HDL act	dFosB act	SR-BI HDL uptake	CAL PDZ FP-1	CAL PDZ FP-2
CCCc1c(C(=O)N/N=C/c2ccccc2C(F)(F)F)nnn1-c1nonc1N	-75.7	13.7	75.7*	-2.8	-2.3
Cc1cccc(C(=O)N2CCc3cc(-c4csc(NC(=O)CN5CCCC5)n4)ccc32)c1	/	37.1*	/	0.1	-2.9
Cc1onc(-c2c(Cl)cccc2Cl)c1C(O)c1ccccc1 (stereo not drawn)	-11.5	-2.5	11.5	45.7*	/
COc1ccc(C)cc1NC(=O)CCCNC(=O)Cn1cnc2sc(C)c(C)c2c1=O	-78.4	-3.4	78.4*	-5.2	-2.2
COc1ccc(S(=O)(=O)NCC2CCCN(Cc3ccc(O)cc3)C2)cc1 (stereo not drawn)	4.5	-5.2	-4.5	-4.0	-0.8
CCN(C(=O)c1ccc2c(Cl)c3c(nc2c1)CCC3)c1ccc(C)c(C)c1	-86.4	-16.5	86.4*	2.5	-0.9
CCN(CC(=O)Nc1ccccc1C(F)(F)F)C(=O)C1CCC1	27.6	-1.5	-27.6	6.3	-1.5
NC(=S)NN=C1c2cc(OCCN3CCOCC3)ccc2-c2ccc(OCCN3CCOCC3)cc21	15.7	39.4*	-15.7	-2.7	-0.9
COC(=O)c1c(C)nc2c(c(SC)nn2-c2ccccc2)c1N	-43.1	-3.1	43.1	-21.7	-0.5
CCC(C)(C(=O)NC1CCCCC1)N(C(=O)CNC(C)=O)c1c(C)n(C)n(-c2ccccc2)c1=O (stereo not drawn)	7.4	3.7	-7.4	2.3	-2.3
CC1CCCN(C(=O)CCCNC(=O)c2ccc(Cl)cc2)C1 (stereo not drawn)	11.7	-4.8	-11.7	/	-0.7
O=c1c2ccccc2c(=O)n(-c2ccccc2)n1-c1ccccc1	3.9	-4.5	-3.9	-6.0	-0.2
C=CCn1c2ccccc2c(=O)c2cc(C#Cc3cc(OC)cc(OC)c3)ccc21	-87.4	-3.3	87.4*	-1.4	-2.7
O=C(NNC(=O)c1cc2ccccc2o1)c1ccc(Cl)cc1	510.5*	2.5	i	/	-0.6
CCOc1ccc(C(C)=O)cc1CSc1nnc(-c2ccoc2C)n1N	/	-1.8	71.1*	-3.4	-0.1
COCCNC(=O)c1cccc(S(=O)(=O)N2CC3(C)CC2CC(C)(C)C3)c1 (stereo not drawn)	18.8	-1.5	-18.8	-1.9	0.3
O=C(C1CCN(S(=O)(=O)c2cccs2)CC1)N(c1ccccn1)C1CCCCC1	2.0	-2.6	-2.0	/	-2.0
Fc1cccc(Cc2noc(CN3CCSCC3)n2)c1	1.8	-1.5	-1.8	57.4*	-1.0
COc1ccc(OC)c(/C=N/N2CCN(c3ccc(Cl)cc3)CC2)c1	148.3*	2.7	-148.3	0.2	-0.7
Cc1ccc(C(=O)NNC(=O)c2ccccc2O)cc1S(=O)(=O)N1CCCCC1	-78.2	-3.2	78.2*	0.6	-1.0
CC(=NNC(=O)c1ccncc1)c1ccccc1O	-55.4	-8.6	55.4	-1.6	-3.4
Cn1c(=Nc2ccc(N3CCOCC3)cc2)ccc2ccccc21	0.8	-4.4	-0.8	-0.2	/
Cc1cc(C)c(Cn2cnc3ccccc32)c(C)c1	3.8	0.5	-3.8	-1.1	0.3
Cn1c(=O)c([N+](=O)[O-])c(NCC2CCCO2)c2ccccc21 (stereo not drawn)	-5.8	-5.2	5.8	72.6*	-0.6
CC(=O)N1CCc2cc(S(=O)(=O)NC(CC(C)C)C(=O)N3CCCC3)ccc21 (stereo not drawn)	24.2	-5.3	-24.2	10.9	-0.4
SMILES	SR-BI DiI-HDL act	dFosB act	SR-BI HDL uptake	CAL PDZ FP-1	CAL PDZ FP-2
Cc1ccc(O)c(Nc2c3ccccc3nc3ccccc23)c1	-15.2	34.6*	15.2	2.0	0.8
COc1ccc(C(=O)c2cc([N+](=O)[O-])ccc2N2CCCC2)cc1	-70.4	-9.6	70.4*	-2.0	-0.3
CCN(CC)S(=O)(=O)c1ccc(Cl)c(NC(=S)NC(=O)C2CCCC2)c1	-71.1	-6.2	71.1*	19.4	-1.7
CN(C)CCCn1c2c3ccccc3ccc2c2oc(=O)c3ccccc3c21	8.2	73.4*	-8.2	-1.9	1.1
O=[N+]([O-])c1ccc(O)c(-c2nc(-c3ccccc3)c(-c3cccs3)[nH]2)c1	-83.7	-8.8	83.7*	-4.4	-4.6
CCOc1cc(NC(=O)C2CC2)c(OCC)cc1NC(=O)c1ccccc1OCC	-72.0	-6.1	72.0*	-2.2	-1.1
COc1ccc(NC(=O)CCCNC(=O)Cn2cnc3sc(C)c(C)c3c2=O)c(OC)c1	1.5	-0.4	-1.5	-3.5	-2.3
CCOc1ccc(/C=C2/C(=N)N3OC(C)=CC3=NC2=O)cc1OC	85.5*	-0.5	-85.5	0.7	-1.6
CC(=O)Nc1ccc(NC(=O)C(C)OC(=O)c2ccc(S(=O)(=O)N3CCCCC3)cc2)cc1 (stereo not drawn)	0.8	58.2*	-0.8	-2.8	-0.1
COc1ccc(CCNC(=O)c2nnn(-c3cc(C)cc(C)c3)c2N)cc1OC	-54.2	-10.1	54.2	-1.8	-3.8
Cc1ccc(S(=O)(=O)Nc2ccccc2N=Cc2c(F)c(F)c(F)c(F)c2F)cc1	-91.5	-4.4	91.5*	-1.3	0.7
COc1ccc(Cl)cc1NC(=O)CN(C)CC(=O)Nc1ccccc1N1CCOCC1	-77.8	-16.1	77.8*	-4.9	-2.3
CCOC(=O)N1C(=O)NC(=O)C1c1ccc(Cl)cc1 (stereo not drawn)	-1.0	-2.7	1.0	-5.8	-0.6
Cc1ccc(NC(=O)Nc2nnc(CSCCOc3ccc(Cl)cc3)s2)cc1	1.9	8.1	-1.9	-2.5	-2.7
CN(C)/C=C/c1[nH]c(=O)[nH]c(=O)c1[N+](=O)[O-]	15.7	5.8	-15.7	76.8*	-0.3
Cc1cccc(NC(=O)c2ccc(N3CCCCC3)c([N+](=O)[O-])c2)n1	-76.6	-9.6	76.6*	/	-1.7
CN(CCNC(=O)c1c[nH]c2c1ccc1ccccc12)CCNC(=O)c1c[nH]c2c1ccc1ccccc12	-14.8	43.6*	14.8	-0.3	-2.7
CCN(CC)CCNc1ncnc2c1sc1nc(N3CCCC3)c3c(c12)CC(C)(C)OC3	4.7	23.4*	-4.7	-1.6	0.4
CCOC(=O)c1cnn(-c2ccccc2)c1NC(=O)CN1CCCCC1	2.3	0.5	-2.3	33.6*	0.9
CCOc1cc(S(=O)(=O)N(CC)CC)ccc1Cl	0.5	1.2	-0.5	1.0	0.8
CCOc1cc(C(=O)NCc2ccc3c(c2)OCO3)cc(OCC)c1OCC	29.7	-7.9	-29.7	-4.2	-1.6
COc1ccc(C(C)(C)C)cc1NC(=O)COC(=O)C1=NNC(=O)CC1	4.0	-3.9	-4.0	133.0*	-0.1

Bioassay records from PubChem.
